The array DNA melting data of Ke et al. (doi:10.1101/2024.01.08.574731)

Tests used:
[1] = folding enthalpy; higher = less favourable; fluorescence melt of hairpins on a sequencing array, two-state fit; conditions: sodium 0.088 M
Procedure, shortened: (§1)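 Folding enthalpy and melting temperature were estimated with bootstrapped two-state fits and combined across four replicates by inverse-variance weighting, with fitted temperatures raised by 9.35 °C to match UV melts. The data were Cy3 fluorescence of library hairpins, with annealed Cy3 and quencher oligos, on a sequenced MiSeq flow cell in 50 mM Na-HEPES pH 8.0, 25 mM NaCl, imaged in 2.5 °C steps up to 60 °C and normalised to pre-quench Cy3 and control constructs.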

[2] = melting temperature; fluorescence melt of hairpins on a sequencing array, two-state fit, raised by 9.35 °C to match UV melts; conditions: sodium 0.088 M
Procedure, shortened: as §1

Sequence | folding enthalpy [1] [kcal/mol] | Tm [2] [°C]
GAACGCGAAAGCGTGTTC ((((((....)))..))) | -10.5 | 46.6
GAACGCGCGAAAGCGTTC (((..(((....)))))) | -24.7 | 57.8
GAACGCGGAAACACGTCC (.(((.(....).))).) | -20.1 | 28.2
GAACGCGGAAACGCACTC ((..(((....)))..)) | -8.19 | 30.1
GAACGCGGAAACGCATTC (((.(((....))).))) | -19.9 | 40.1
GAACGCGGAAACGCGTCC (.(((((....))))).) | -9.64 | 47.8
GAACGGAAACGTTC (((((....))))) | -31.7 | 55.2
GAACGGACGAAAGTCTTC (((..(((....)))))) | -7.13 | 20.7
GAACGGGGAAACCCGCTC ((.((((....)))).)) | -16.3 | 45.3
GAACGTGGAAACATGTTC ((((.((....)).)))) | -36.2 | 47.2
GAACGTGGAAACGCGTTC (((((.(....).))))) | -36.4 | 53.8
GAACTAGAAATAGTTC ((((((....)))))) | -29.3 | 42
GAACTAGGAAACTAGTCC (.(((((....))))).) | -20.4 | 29.7
GAACTCCCGAAAGGGTTC (((..(((....)))))) | -12.6 | 31.7
GAACTGGCGAAAGCCTTC (((..(((....)))))) | -6.15 | 19.7
GAACTGGGAAACCAGTCC (.(((((....))))).) | -14.1 | 37.3
GAACTTGGAAACAAGCTC ((.((((....)))).)) | -27.1 | 33.8
GAACTTGGAAACAAGTCC (.(((((....))))).) | -16.4 | 36
GAACTTGGAAACAGGTTC ((((.((....)).)))) | -32.2 | 41
GAAGAACGAAAGTTTTTC (((.(((....))).))) | -28.8 | 36
GAAGAAGAAATTCTTC ((((((....)))))) | -18.5 | 38.1
GAAGAAGCGAAAGCTTTC (((..(((....)))))) | -9.3 | 30.1
GAAGACCGAAAGGTGTTC (((.(((....))).))) | -33 | 52

Sequence | folding enthalpy [1] [kcal/mol] | Tm [2] [°C]
GAAGACGAAAGTCCGTTC ((((((....)))..))) | -8.8 | 27.6
GAAGACGAAAGTCGTTTC ((((((....)))..))) | -12.1 | 35.3
GAAGACGCGAAAGCGTTC (((..(((....)))))) | -7.5 | 32.1
GAAGAGAAATCTTC (((((....))))) | -10.9 | 30.6
GAAGATGGAAACATTTTC (((.(((....))).))) | -21.9 | 30.4
GAAGCCGAAAGGCAGTTC ((((((....)))..))) | -9.04 | 30
GAAGCCGAAAGGCATTTC ((((((....)))..))) | -6.75 | 25.9
GAAGCCGAAAGGCCCTTC ((((((....)))..))) | -11.8 | 31.3
GAAGCCGAAAGGCTCTTC ((((((....)))..))) | -20.8 | 56.6
GAAGCCGGAAACGACTTC ((((.((....)).)))) | -34.4 | 46
GAAGCCGGAAACGGTTTC (((.(((....))).))) | -40.2 | 49.9
GAAGCTGGAAACAGCTTC (((((((....))))))) | -40.9 | 62.7
GAAGGACGAAAGTCTTC (((.(((....)))))) | -14.7 | 39.8
GAAGGAGGAAACTCCTCC (.(((((....))))).) | -12.7 | 40.9
GAAGGAGGAAACTCTTTC (((.(((....))).))) | -20.7 | 31.6
GAAGGAGGAAACTTCTTC ((((.((....)).)))) | -35.7 | 46.8
GAAGGCGAAAGCCAATTC ((((((....)))..))) | -11.2 | 39.5
GAAGGCGAAAGCCAGTTC ((((((....)))..))) | -10.2 | 29.7
GAAGGCGGAAACGCCCTC ((.((((....)))).)) | -8.85 | 35.1
GAAGGCGGAAACGCCTCC (.(((((....))))).) | -8.57 | 42.3
GAAGGGCCGAAAGGCTTC (((..(((....)))))) | -7.08 | 23
GAAGGGCGAAAGCCGTTC (((.(((....))).))) | -22.7 | 56.6
GAAGGGCGAAAGCCTTTC (((.(((....))).))) | -17.9 | 49.4

Sequence | folding enthalpy [1] [kcal/mol] | Tm [2] [°C]
GAAGGGGCGAAAGCCTTC (((..(((....)))))) | -9.14 | 35.2
GAAGGTGAAAACCTTC ((((((....)))))) | -28.7 | 57.2
GAAGTAGAAATACTTC ((((((....)))))) | -26.5 | 42.5
GAAGTCCGAAAGGATTC (((.(((....)))))) | -14.1 | 33.8
GAAGTCGAAAGACTTC ((((((....)))))) | -34.2 | 65.7
GAAGTCGGAAACGACTCC (.(((((....))))).) | -13.2 | 41.3
GAAGTCGGAAACGATTTC (((.(((....))).))) | -30.6 | 44.2
GAAGTCGGAAACGGTTTC (((..((....))..))) | -8.25 | 28.4
GAATAAGGAAACTTATTC (((((((....))))))) | -33.5 | 44.6
GAATACACGAAAGTGTTC (((..(((....)))))) | -13.4 | 27.3
GAATACCGAAAGGTCTTC (((.(((....))).))) | -24.1 | 36.7
GAATACCGAAAGGTTTC (((.(((....)))))) | -16.5 | 39.2
GAATACGAAAGTAGATTC ((((((....)))..))) | -20.3 | 29.1
GAATACGGAAACGTATTC (((((((....))))))) | -36.5 | 55.7
GAATAGGGAAACCTATCC (.(((((....))))).) | -15.5 | 26.4
GAATATCCGAAAGGATTC (((..(((....)))))) | -13.4 | 28.5
GAATCCGAAAGGATGTTC ((((((....)))..))) | -13.8 | 37.3
GAATCCGAAAGGATTC ((((((....)))))) | -37 | 66.5
GAATCCGGAAACGGATCC (.(((((....))))).) | -14.2 | 40.6
GAATCCGGAAACGGGTTC (((.(((....))).))) | -33.5 | 52.2
GAATCGAAAGATTC (((((....))))) | -27.4 | 50.9
GAATCGCGAAAGCGCTTC (((.(((....))).))) | -18.1 | 43.2
GAATCGGGAAACTGGTTC (((.(.(....).).))) | -19.8 | 29.3

Sequence | folding enthalpy [1] [kcal/mol] | Tm [2] [°C]
GAATCTCCGAAAGGATTC (((..(((....)))))) | -13.5 | 28.7
GAATCTGGAAACAGACTC ((.((((....)))).)) | -17.7 | 29.1
GAATCTGGAAACGGATTC (((((.(....).))))) | -35.1 | 44.8
GAATGACGAAAGTCGTTC (((.(((....))).))) | -34.4 | 54.7
GAATGAGGAAACCCATTC (((((.(....).))))) | -20.9 | 36.1
GAATGCACGAAAGTGTTC (((..(((....)))))) | -8.75 | 23.1
GAATGCCGAAAGGCTTTC (((.(((....))).))) | -21.7 | 48
GAATGCGCGAAAGCGTTC (((..(((....)))))) | -8.39 | 26.1
GAATGCGGAAACGCACTC ((.((((....)))).)) | -13.1 | 38.4
GAATGGCCGAAAGGCTTC (((..(((....)))))) | -6.89 | 27.6
GAATGTGGAAACACGTTC (((.(((....))).))) | -32.3 | 47.8
GAATGTGGAAACGCATTC (((((.(....).))))) | -37.5 | 46
GAATTAGGAAACTAGTTC (((.(((....))).))) | -16.8 | 27.1
GAATTCCGAAAGGATTC (((.(((....)))))) | -20.2 | 38.4
GAATTCCGAAAGGATTTC (((.(((....))).))) | -29.7 | 40.7
GAATTCGAAAGAATTC ((((((....)))))) | -44.9 | 54.4
GAATTCGGAAACGAACTC ((.((((....)))).)) | -17.4 | 33.7
GAATTGGGAAACCAATTC (((((((....))))))) | -45 | 54
GAATTTGGAAACAAATTC (((((((....))))))) | -45.1 | 52
GACAAAACGAAAGTTGTC (((..(((....)))))) | -24.8 | 39.3
GACAAAGGAAACTTTGTC (((((((....))))))) | -43.8 | 53.9
GACAACCCGAAAGGGGTC (((..(((....)))))) | -12.9 | 39.1
